Laboratory results: publication PMC7531564 (mAbs, 2020)
Residue numbers refer to the chain shown, from its start.

Key:
[1] = target: T1, human ARG2 (Homo sapiens, UniProt P78540); assay: Isothermal titration calorimetry with free ARG2; type: binding; settings: KD (ITC), free ARG2 20 µM monomer, 25°C
T1 sequence (P78540 23-354): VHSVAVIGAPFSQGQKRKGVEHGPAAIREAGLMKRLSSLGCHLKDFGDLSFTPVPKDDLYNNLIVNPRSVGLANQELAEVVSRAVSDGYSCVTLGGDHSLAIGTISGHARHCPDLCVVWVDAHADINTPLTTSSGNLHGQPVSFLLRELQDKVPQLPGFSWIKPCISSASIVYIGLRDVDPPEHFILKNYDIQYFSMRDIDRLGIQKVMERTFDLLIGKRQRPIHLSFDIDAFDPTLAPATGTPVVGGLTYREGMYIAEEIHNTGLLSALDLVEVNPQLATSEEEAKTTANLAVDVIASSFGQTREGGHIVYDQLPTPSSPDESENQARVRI
Procedure, shortened: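 ITC on a MicroCal VP at 25°C. A 750 µM (0.75 mM) boronic acid arginase-inhibitor ligand was titrated into 20 µM recombinant human ARG2 (monomer concentration). Thermograms were integrated, and isotherms were fitted to a one-site (one-to-one) binding model. Error was taken as a 68.3% confidence interval.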

[2] = target: T2, ARG2-C0021158 Fab complex (Homo sapiens, UniProt P78540); assay: Isothermal titration calorimetry with ARG2-C0021158 Fab complex; type: binding; settings: ARG2 + C0021158 Fab 1:1 mix, 20 µM each
T2 sequence (P78540 23-354): T1 sequence (P78540 23-354)
Procedure, shortened: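 ITC on a MicroCal VP at 25°C. Recombinant human ARG2 and test Fab were mixed 1:1 at 20 µM each (ARG2 as monomer) and pre-incubated 1 h at 20°C. Boronic acid arginase-inhibitor ligand at 0.50 mM was then titrated in. Isotherms were fitted to a one-site binding model.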

[3] = tested on: mouse cancer models; settings: cited from earlier work
[4] = tested on: CD3/CD28 co-stimulated T-cells; assay: In vitro T-cell proliferation assay; type: cell-based, human; settings: ARG2 15 µg/ml; BrdU
Procedure, shortened: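 Human PBMCs were isolated from leukocyte cones by Ficoll gradient, and T cells were enriched by negative selection. 40000 cells/well in RPMI 1640 with 5% human serum albumin were activated with CD3/CD28 (1:40) for 45 min at 37°C, 5% CO2. Antibody titrations in TBS/NaCl were added for 30 min, then recombinant human trimeric ARG2 (15 µg/ml final). Incubation lasted 96 h total, with BrdU added at 78 h and read by ELISA. Data were expressed as % of control, with EC50 from a four-parameter fit.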

[5] = tested on: mRCC CL-19 cell line; settings: high expressing ARG2 mRCC CL-19 cell line; cited from earlier work
[6] = target: the molecule itself; assay: crystal structure
[7] = target: biotinylated recombinant human ARG2 trimer (human, UniProt P78540, biotin (site not stated))
[8] = target: recombinant human Arginase 2 (ARG2) trimer, residues 23-354, C-terminal His6-tag (human, UniProt P78540); assay: crystal structure

Molecule: Cl.N[C@@H](CSCCB(O)O)C(=O)O [BEC, S-(2-Boronoethyl)-L-cysteine hydrochloride]
- Kd [1]: ~7 µM
- binding to C0021158-bound ARG2 (ITC) [2]: no interaction

Molecule: C[C@H](N)C(=O)N1C[C@H](CCCB(O)O)[C@](N)(C(=O)O)C1 [CB-1158]
- tumor growth ([3]; mouse cancer models): reduces tumor growth

Molecule: NC(=NCCC[C@H](N)C(=O)O)NO [NHLA, N^G-hydroxy-L-arginine]
- restoration of ARG2-inhibited T-cell proliferation [4]: partially restore

Molecule: N=C(NO)NCC[C@H](N)C(=O)O [nor-NOHA, N^ω-hydroxy-nor-L-arginine]
- anti-tumor effect in vivo ([3]; in vivo mouse models): anti-tumor effects
- cell growth [5]: significantly suppressed cell growth

B1: recombinant human Arginase 2 (ARG2) trimer, residues 23-354, C-terminal His6-tag (enzyme, UniProt P78540 23-354, looked up)
chain: T1 sequence (P78540 23-354)
- stoichiometry N [6]: 3

B2: C0021177 (antibody, V domains shown)
VH: EVQLLESGGGLVQPGGSLRLSCAASGFTFRYEVAAWVRQAPGKGLEWVSAISGPAPKGYYADSVKGRFTISRDNSKNTLYLQMNSLRAEDTAVYYCARLRADLGLYMDLWGRGTLVTVSS
VL: QSELTQPPTASAAPGQKVTISCSGSSSNIGNHYVSWYQQLPGTAPKLLIYDTTVLSSGIPDRFSGSKSGTSATLGITGLQTGDEADYYCGTWDELTSNLVFGGGTKLTVL
- Kd [7]: 0.000173 µM

B3: C0021158 Fab (Fab, V domains shown)
VH: B2 VH with A55I
VL: B2 VL with E3V, T9S, A10V, T52N, T53S, V54E, L55R, S56T, S57A, I59V
- stoichiometry N [8]: 3 Fab per ARG2 trimer
